Test [1] relates to Rattus norvegicus. The test can be described thus: Antiallergic activity in the rat passive cutaneous anaphylaxis at dose 5 mg/kg after ip. Type of test: functional. Conditions: route intraperitoneal. In outline: (§1)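 Rats were immunized with ovalbumin 1 mg im plus about 10^10 Bordetella pertussis organisms (as pertussis vaccine) ip. Drug was suspended in 1% gum tragacanth/saline and given orally or ip 10–15 min before iv challenge with ovalbumin 1 mg plus 0.25% Evans blue. Wheal diameter was read 30 min later; n=5 per group; Student's t test.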

The subject of test [2] is Rattus norvegicus. The test can be described thus: Compound was tested for antiallergic activity in the rat passive cutaneous anaphylaxis at dose 5 mg/kg after po; No significant activity. Set-up: dose 5 mg/kg. Type of test: functional, organism-based. In outline:
as §1

The subject of test [3] is Rattus norvegicus. In words: Compound was tested for antiallergic activity in the rat passive cutaneous anaphylaxis at dose 1-2 mg/kg after iv administration; Inactive. Type of test: functional, organism-based.
Test [4] concerns Rattus norvegicus. In words: Compound was tested for antiallergic activity in the rat passive cutaneous anaphylaxis, after intravenous administration. The test is classed as functional. Conditions: read-out: ID50 (the source's name). The method in brief: (§2)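 Ovalbumin/pertussis-immunized rat antiserum was titrated intradermally on the back 48 h before challenge. Compound was given iv, dissolved directly in the challenge solution (ovalbumin 1 mg in 1 mL saline, 0.25% Evans blue), with slight molar excess NaHCO3 if needed. Wheal diameter was measured 30 min later. Percent inhibition was taken at the highest antiserum level versus control, corrected for the extrapolated base value; groups of five.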

For test [5], the system named is Rattus norvegicus. The test can be described thus: Compound was tested for antiallergic activity in the rat passive cutaneous anaphylaxis, after peroral administration. The test is classed as functional. The settings on record: po, read-out: ID50 (the source's name). The method in brief:
as §1

Test [6] concerns Rattus norvegicus. In words: Compound was tested for antiallergic activity in the rat passive cutaneous anaphylaxis at dose 0.5 mg/kg after po. The test is classed as functional. In outline:
as §1

Test [7] deals with Rattus norvegicus. In words: Compound was tested for antiallergic activity in the rat passive cutaneous anaphylaxis at dose 0.1 mg/kg after intravenous administration. Type of test: functional. The method in brief: as §2
The test system of test [8] is Rattus norvegicus. The test can be described thus: Compound was tested for antiallergic activity in the rat passive cutaneous anaphylaxis at dose 5 mg/kg after po. Type of test: functional. The method in brief: as §1
Test [9] deals with Rattus norvegicus. The test can be described thus: Compound was tested for antiallergic activity in the rat passive cutaneous anaphylaxis at dose 5 mg/kg after ip; No significant activity. The test is classed as functional, organism-based. On the set-up: dose 5 mg/kg. In outline:
as §1

For test [10], the system named is Rattus norvegicus. The test can be described thus: Compound was tested for antiallergic activity in the rat passive cutaneous anaphylaxis at dose 1 mg/kg after po. Type of test: functional. The method in brief: as §1

Molecules are shown by their SMILES. The source made the active and inactive calls. No cut-off for these calls is given here.

In the test with Rattus norvegicus [1], `CCc1cc2c(=O)n3cc(C(=O)Nc4nn[nH]n4)ccc3nc2s1` had an inhibition in vivo at 5 mg/kg of 62%. Besides, the inhibition result with Rattus norvegicus [2] is “No significant activity”. As to `O=C(O)c1cc(=O)c2c(OCC(O)COc3cccc4oc(C(=O)O)cc(=O)c34)cccc2o1`, in the test with Rattus norvegicus [3], the ID50 result is “inactive”. Regarding `O=C1c2ccccc2S(=O)(=O)c2cc(-c3nn[nH]n3)ccc21` [DOXANTRAZOLE], the figures for the ED50 with Rattus norvegicus [4] and in the test with Rattus norvegicus [5] were 1.5 mg/kg and 5 mg/kg, respectively. `CC(C)c1cc2c(=O)n3cc(C(=O)O)ccc3nc2s1` displayed an inhibition in vivo at 5 mg/kg in the test with Rattus norvegicus [1] of 100%. Still for that read-out and setting: as for `CCCCc1cc2c(=O)n3cc(C(=O)O)ccc3nc2s1`, the figure is 52%; as for `CC(C)c1cc2c(=O)n3cc(-c4nnn[nH]4)ccc3nc2s1`, 28%. Take `CCc1cc2c(=O)n3cc(-c4nnn[nH]4)ccc3nc2s1`: the inhibition in vivo at 5 mg/kg in the test with Rattus norvegicus [1] turned out to be 97%. Moreover, in the test on Rattus norvegicus [6], the inhibition in vivo at 0.5 mg/kg is 38%. The molecule also came in with an inhibition in vivo at 0.1 mg/kg in the test with Rattus norvegicus [7] of 56%. For the molecule `O=C(Nc1nn[nH]n1)c1ccc2nc3sc(-c4ccccc4)cc3c(=O)n2c1`, in the test with Rattus norvegicus [1], 5 mg/kg produced 17% inhibition in vivo. For the same molecule, the inhibition entry with Rattus norvegicus [2] is “No significant activity”.

On to `CCOC(=O)c1ccc2nc3sc(C(C)C)cc3c(=O)n2c1`, for which at 5 mg/kg the inhibition in vivo with Rattus norvegicus [1] was 63%. Regarding `CCc1cc2c(=O)n3cc(C(=O)OC)ccc3nc2s1`, the inhibition in vivo at 5 mg/kg with Rattus norvegicus [8] is 75%; in the test with Rattus norvegicus [1], 100%. As for `Cc1sc2nc3ccc(C(=O)Nc4nn[nH]n4)cn3c(=O)c2c1C`, in the test with Rattus norvegicus [1], the inhibition in vivo at 5 mg/kg was determined as 94%. For the same molecule, in the test on Rattus norvegicus [2], the inhibition entry was “No significant activity”. In the case of `Cc1cc2c(=O)n3cc(C#N)ccc3nc2s1`, the inhibition in vivo at 5 mg/kg in the test on Rattus norvegicus [8] amounted to 100%; with Rattus norvegicus [1], 88%. Take `COC(=O)c1ccc2nc3scc(C)c3c(=O)n2c1`: 5 mg/kg produced 23% inhibition in vivo with Rattus norvegicus [1].

In the case of `CCOC(=O)c1sc2nc3ccc(C(=O)OC)cn3c(=O)c2c1C`, the inhibition entry with Rattus norvegicus [9] was “No significant activity”. As for `Cc1cc2c(=O)n3cc(C(=O)O)ccc3nc2s1`, the inhibition in vivo at 5 mg/kg was found to be 62% in the test with Rattus norvegicus [8] and 100% with Rattus norvegicus [1]. In the same order, the values of `CCCc1cc2c(=O)n3cc(-c4nnn[nH]4)ccc3nc2s1` are 67% and 100%. On to `Cc1cc2c(=O)n3cc(-c4nnn[nH]4)ccc3nc2s1`, for which at 5 mg/kg the inhibition in vivo in the test with Rattus norvegicus [1] was 100%. For the same molecule, the inhibition entry in the test with Rattus norvegicus [2] was “No significant activity”. In the test with Rattus norvegicus [1], `Cc1cc2c(=O)n3cc(C(=O)Nc4nn[nH]n4)ccc3nc2s1` yielded an inhibition in vivo at 5 mg/kg of 25%. Also, in the test on Rattus norvegicus [2], the inhibition result is “No significant activity”. With `Cc1sc2nc3ccc(-c4nnn[nH]4)cn3c(=O)c2c1C`, the figures for the inhibition in vivo at 5 mg/kg in the test with Rattus norvegicus [8] and in the test on Rattus norvegicus [1] were 21% and 30%, respectively. Turning to `CCc1cc2c(=O)n3cc(C(N)=O)ccc3nc2s1`, testing at 5 mg/kg in the test with Rattus norvegicus [1] gave an inhibition in vivo of 46%. In the test with Rattus norvegicus [2], the inhibition entry was “No significant activity”. Regarding `Cc1cc2c(=O)n3cc(C(N)=O)ccc3nc2s1`, the inhibition in vivo at 5 mg/kg in the test on Rattus norvegicus [8] is 38%; in the test with Rattus norvegicus [1] it was 100%.

Molecule `CCCc1cc2c(=O)n3cc(C(=O)O)ccc3nc2s1` returned an inhibition in vivo at 1 mg/kg in the test with Rattus norvegicus [10] of 18%. The molecule further came in with an inhibition in vivo at 5 mg/kg with Rattus norvegicus [1] of 68%.

The molecule `CC(C)c1cc2c(=O)n3cc(C(=O)Nc4nn[nH]n4)ccc3nc2s1` showed an inhibition in vivo at 5 mg/kg in the test on Rattus norvegicus [1] of 30%.

Regarding `CCc1cc2c(=O)n3cc(C(=O)O)ccc3nc2s1`, 5 mg/kg produced 100% inhibition in vivo in the test with Rattus norvegicus [1]. Moreover, the inhibition in vivo at 0.5 mg/kg in the test with Rattus norvegicus [6] stood at 69%. Also, in the test with Rattus norvegicus [7], testing at 0.1 mg/kg gave an inhibition in vivo of 33%.

For `CCCCc1cc2c(=O)n3cc(C(N)=O)ccc3nc2s1`, 5 mg/kg produced 25% inhibition in vivo in the test on Rattus norvegicus [1]. In the test on Rattus norvegicus [2], the inhibition result was “No significant activity”. In the case of `CCCCc1cc2c(=O)n3cc(-c4nnn[nH]4)ccc3nc2s1`, in the test with Rattus norvegicus [1], the inhibition in vivo at 5 mg/kg was found to be 26%.

`Cc1sc2nc3ccc(C(=O)O)cn3c(=O)c2c1C` gave an inhibition in vivo at 5 mg/kg in the test with Rattus norvegicus [1] of 28%. In the test with Rattus norvegicus [2], the inhibition entry was “No significant activity”. In the same order, the values of `O=c1c2cc(-c3ccccc3)sc2nc2ccc(-c3nnn[nH]3)cn12` are 84% and “No significant activity”. The molecule `CC(C)c1cc2c(=O)n3cc(C(N)=O)ccc3nc2s1` registered an inhibition in vivo at 5 mg/kg with Rattus norvegicus [1] of 100%. `CCc1cc2c(=O)n3cc(C#N)ccc3nc2s1`: the inhibition in vivo at 5 mg/kg in the test with Rattus norvegicus [1] was found to be 13%. Besides, the inhibition result in the test on Rattus norvegicus [2] is “No significant activity”. In the case of `O=C(O)c1ccc2nc3sc(-c4ccccc4)cc3c(=O)n2c1`, the inhibition in vivo at 5 mg/kg in the test with Rattus norvegicus [8] and with Rattus norvegicus [1] was 17% throughout.

As to `CCCCc1cc2c(=O)n3cc(C(=O)Nc4nn[nH]n4)ccc3nc2s1`, at 5 mg/kg the inhibition in vivo in the test with Rattus norvegicus [1] was 18%.

For the molecule `Cc1sc2nc3ccc(C#N)cn3c(=O)c2c1C`, the inhibition in vivo at 5 mg/kg in the test on Rattus norvegicus [1] stood at 14%.

By inhibition in vivo is commonly meant the relative decrease from the control value, in per cent.

Values taken from ChEMBL document CHEMBL1121665, “Synthesis and antiallergy activity of 4-oxo-4H-pyrido[1,2-a]thieno[2,3-d]pyrimidines” (1981).
